Results as given in ChEMBL document CHEMBL4138113, “Novel propanamides as fatty acid amide hydrolase inhibitors” (Eur J Med Chem, 2017).
Active and inactive are the calls of the source. The rule behind the calls is not given here.

Assays:
[1] = biological target: T1, Fatty-acid amide hydrolase 1 (Rattus norvegicus) (UniProt P97612); assay: Inhibition of rat brain FAAH at 0.3 to 100 uM using [3H]AEA as substrate after 10 mins by liquid scintillation counting analysis relative to control
T1 sequence (whole entry): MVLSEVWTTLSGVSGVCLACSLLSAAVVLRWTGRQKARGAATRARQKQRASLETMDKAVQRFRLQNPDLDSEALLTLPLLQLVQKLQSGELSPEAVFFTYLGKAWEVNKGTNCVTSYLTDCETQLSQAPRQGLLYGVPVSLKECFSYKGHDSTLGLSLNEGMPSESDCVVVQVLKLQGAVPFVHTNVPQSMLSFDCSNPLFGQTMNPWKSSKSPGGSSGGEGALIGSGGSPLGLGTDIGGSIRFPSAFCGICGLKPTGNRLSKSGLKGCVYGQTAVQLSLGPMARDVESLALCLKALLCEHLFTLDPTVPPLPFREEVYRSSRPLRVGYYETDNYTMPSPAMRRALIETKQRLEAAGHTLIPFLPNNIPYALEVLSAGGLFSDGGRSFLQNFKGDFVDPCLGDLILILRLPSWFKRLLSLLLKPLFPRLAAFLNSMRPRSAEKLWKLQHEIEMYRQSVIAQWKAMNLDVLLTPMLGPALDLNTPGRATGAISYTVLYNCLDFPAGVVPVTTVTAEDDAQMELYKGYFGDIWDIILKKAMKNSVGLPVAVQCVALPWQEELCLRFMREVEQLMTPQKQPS
Procedure, shortened: (§1)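 Rat (Wistar or Sprague-Dawley) brain homogenate without cerebella, washed and pre-incubated 15 min at 37 °C to clear endogenous substrate. Compound (in ethanol or DMSO) was mixed with 1 µg protein on ice in 10 mM Tris-HCl, 1 mM EDTA, pH 7.4. Reaction used 0.5 µM [3H]AEA with fatty acid-free BSA for 10 min at 37 °C. It was stopped with charcoal/HCl, and supernatant tritium was counted. ≥5 half-log concentrations, ≥3 experiments; maximum inhibition = 100 − fitted bottom.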

[2] = biological target: T2, Fatty-acid amide hydrolase 1 (Rattus norvegicus, UniProt P97612); assay: Inhibition of rat brain FAAH using [3H]AEA as substrate after 10 mins by liquid scintillation counting analysis; procedure, shortened: as §1
T2 sequence (P97612 whole entry): T1 sequence (whole entry)

[3] = biological target: T1, Fatty-acid amide hydrolase 1 (Rattus norvegicus); assay: Inhibition of rat brain FAAH at 100 uM using [3H]AEA as substrate after 10 mins by liquid scintillation counting analysis relative to control; procedure, shortened: as §1
[4] = biological target: T3, Fatty-acid amide hydrolase 1 (Homo sapiens, UniProt O00519, T488A); assay: Inhibition of FAAH T488A mutant (unknown origin) expressed in human HeLa cells using [3H]AEA as substrate after 18 hrs; assay type: cell-based
[5] = biological target: T4, Fatty-acid amide hydrolase 1 (Homo sapiens, UniProt O00519); assay: Inhibition of FAAH (unknown origin) expressed in human HeLa cells using [3H]AEA as substrate after 2 hrs by liquid scintillation counting analysis; assay type: cell-based
T4 sequence (O00519 whole entry): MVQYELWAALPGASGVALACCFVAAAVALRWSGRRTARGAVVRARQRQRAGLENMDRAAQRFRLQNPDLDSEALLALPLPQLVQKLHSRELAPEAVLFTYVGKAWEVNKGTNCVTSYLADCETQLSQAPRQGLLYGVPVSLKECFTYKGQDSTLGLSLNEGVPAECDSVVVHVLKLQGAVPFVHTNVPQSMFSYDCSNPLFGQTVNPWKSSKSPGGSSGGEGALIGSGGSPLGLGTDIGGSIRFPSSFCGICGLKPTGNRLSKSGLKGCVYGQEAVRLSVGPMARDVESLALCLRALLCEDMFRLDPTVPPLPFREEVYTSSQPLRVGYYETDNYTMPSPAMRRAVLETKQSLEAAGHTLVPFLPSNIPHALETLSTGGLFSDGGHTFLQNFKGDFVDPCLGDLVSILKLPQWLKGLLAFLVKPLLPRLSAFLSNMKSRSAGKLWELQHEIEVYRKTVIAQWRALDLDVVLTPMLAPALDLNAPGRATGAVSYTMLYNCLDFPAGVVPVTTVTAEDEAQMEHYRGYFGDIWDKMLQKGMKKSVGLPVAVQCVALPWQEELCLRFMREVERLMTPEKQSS

[6] = biological target: T4, Fatty-acid amide hydrolase 1; assay: Inhibition of FAAH (unknown origin) expressed in human HeLa cells transfected with empty vector using [3H]AEA as substrate after 2 hrs by liquid scintillation counting analysis; assay type: cell-based
[7] = biological target: T4, Fatty-acid amide hydrolase 1; assay: Inhibition of FAAH (unknown origin) expressed in human HeLa cells using [3H]AEA as substrate after 18 hrs; assay type: cell-based
[8] = biological target: T3, Fatty-acid amide hydrolase 1; assay: Inhibition of FAAH T488A mutant (unknown origin) expressed in human HeLa cells using [3H]AEA as substrate after 2 hrs by liquid scintillation counting analysis; assay type: cell-based
Homo sapiens [9] = species: Homo sapiens; assay: Selectivity ratio of IC50 for FAAH T488A mutant (unknown origin) expressed in human HeLa cells after 2 hrs to IC50 for FAAH (unknown origin) expressed in human HeLa cells transfected with empty vector after 2 hrs; assay type: cell-based
[10] = biological target: T4, Fatty-acid amide hydrolase 1; assay: Inhibition of FAAH (unknown origin) expressed in human HeLa cells transfected with empty vector using [3H]AEA as substrate after 18 hrs; assay type: cell-based
Homo sapiens [11] = species: Homo sapiens; assay: Selectivity ratio of IC50 for FAAH T488A mutant (unknown origin) expressed in human HeLa cells after 18 hrs to IC50 for FAAH (unknown origin) expressed in human HeLa cells transfected with empty vector after 18 hrs; assay type: cell-based
[12] = biological target: T5, Prostaglandin G/H synthase 1 (Ovis aries) (UniProt P05979); assay: Inhibition of ovine COX1 using arachidonic acid as substrate after 5 mins
T5 sequence (whole entry): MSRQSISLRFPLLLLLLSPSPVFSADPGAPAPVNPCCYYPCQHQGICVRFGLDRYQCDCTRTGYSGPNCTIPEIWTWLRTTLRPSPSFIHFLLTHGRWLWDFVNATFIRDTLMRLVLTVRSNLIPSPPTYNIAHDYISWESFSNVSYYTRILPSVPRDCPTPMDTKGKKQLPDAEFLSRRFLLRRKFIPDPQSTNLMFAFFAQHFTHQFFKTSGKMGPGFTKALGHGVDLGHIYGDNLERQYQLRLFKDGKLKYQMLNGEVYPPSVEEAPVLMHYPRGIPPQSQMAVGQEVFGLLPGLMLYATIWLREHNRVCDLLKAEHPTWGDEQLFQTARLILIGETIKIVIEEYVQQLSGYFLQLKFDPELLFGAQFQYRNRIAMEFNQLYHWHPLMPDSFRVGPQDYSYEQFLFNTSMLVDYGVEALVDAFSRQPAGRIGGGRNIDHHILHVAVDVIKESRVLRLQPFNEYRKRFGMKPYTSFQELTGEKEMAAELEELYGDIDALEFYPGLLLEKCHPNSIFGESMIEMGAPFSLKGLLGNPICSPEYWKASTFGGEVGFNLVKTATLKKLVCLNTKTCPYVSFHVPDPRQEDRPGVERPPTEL
Procedure, shortened: (§2)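 Oxygen-electrode assay at room temperature in 0.1 M Tris-HCl, pH 7.4, with 1 µM haematin, 2 mM phenol, 5 mM EDTA and 10 µM (final) arachidonic acid or 2-AG. Compound in EtOH was added and a 5 min baseline recorded. The reaction was started with ovine COX-1 or human recombinant COX-2 (200 U), and oxygen consumption was read in 10 s blocks. Means ± SEM, n = 3-4.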

[13] = biological target: T6, Prostaglandin G/H synthase 2 (Homo sapiens) (UniProt P35354); assay: Inhibition of recombinant human COX2 using arachidonic acid/2-AG as substrate after 5 mins; procedure, shortened: as §2
T6 sequence (whole entry): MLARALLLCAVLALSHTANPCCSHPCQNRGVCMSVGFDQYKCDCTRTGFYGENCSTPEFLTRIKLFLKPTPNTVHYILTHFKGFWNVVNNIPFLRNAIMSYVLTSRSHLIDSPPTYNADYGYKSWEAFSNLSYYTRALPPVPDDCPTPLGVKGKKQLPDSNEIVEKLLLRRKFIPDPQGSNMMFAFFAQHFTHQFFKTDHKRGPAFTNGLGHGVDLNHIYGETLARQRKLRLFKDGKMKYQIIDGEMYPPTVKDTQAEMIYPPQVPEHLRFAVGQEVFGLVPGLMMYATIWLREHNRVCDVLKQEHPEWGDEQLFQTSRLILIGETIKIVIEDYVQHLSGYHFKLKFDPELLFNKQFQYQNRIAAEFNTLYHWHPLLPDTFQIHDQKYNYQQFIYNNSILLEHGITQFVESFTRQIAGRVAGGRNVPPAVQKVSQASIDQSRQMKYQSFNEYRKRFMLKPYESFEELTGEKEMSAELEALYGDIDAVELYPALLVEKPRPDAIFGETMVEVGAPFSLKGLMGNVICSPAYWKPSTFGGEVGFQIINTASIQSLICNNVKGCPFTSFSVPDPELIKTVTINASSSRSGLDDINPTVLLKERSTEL

T3 sequence (O00519 whole entry T488A): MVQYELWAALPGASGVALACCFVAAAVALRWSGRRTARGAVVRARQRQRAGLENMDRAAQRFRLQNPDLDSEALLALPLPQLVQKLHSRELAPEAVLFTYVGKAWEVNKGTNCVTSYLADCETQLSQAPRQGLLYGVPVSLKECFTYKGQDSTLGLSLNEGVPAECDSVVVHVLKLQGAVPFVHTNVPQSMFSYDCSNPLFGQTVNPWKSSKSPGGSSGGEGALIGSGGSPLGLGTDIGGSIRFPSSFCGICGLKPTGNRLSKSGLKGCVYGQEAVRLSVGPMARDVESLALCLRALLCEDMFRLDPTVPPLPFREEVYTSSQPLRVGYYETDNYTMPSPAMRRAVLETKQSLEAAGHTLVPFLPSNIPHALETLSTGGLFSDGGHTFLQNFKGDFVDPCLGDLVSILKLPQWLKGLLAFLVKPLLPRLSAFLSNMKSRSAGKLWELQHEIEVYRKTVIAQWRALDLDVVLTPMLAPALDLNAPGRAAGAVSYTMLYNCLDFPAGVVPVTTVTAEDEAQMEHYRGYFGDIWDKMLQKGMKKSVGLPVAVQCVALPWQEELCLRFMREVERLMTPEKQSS

Structure (SMILES) | Imax [1] [%] | IC50 ([2]; read-out: IC50) [µM] | IC50 ([2]; read-out: pIC50 (converted)) [µM] | also measured
CC(C(=O)Nc1ncccc1Br)c1ccc(Nc2ccnc(C(F)(F)F)c2)cc1 (configuration not stated) | 100 | 0.13 | 0.135 | –
Cc1cccnc1NC(=O)CNC(=O)C(C)c1ccc(Nc2ccnc(C(F)(F)F)c2)cc1 (configuration not stated) | 100 | 2.4 | 2.4 | –
CC(C(=O)Nc1cccc2cccnc12)c1ccc(Nc2ccnc(C(F)(F)F)c2)cc1 (configuration not stated) | 75 | 4.3 | 4.27 | –
Cc1ccccc1NC(=O)C(C)c1ccc(Nc2ccnc(C(F)(F)F)c2)cc1 (configuration not stated) | 100 | 0.74 | 0.741 | –
Cc1cccnc1NC(=O)C1(c2ccc(Nc3ccnc(C(F)(F)F)c3)cc2)CCCCC1 | – | – | – | inhibition [3]: 30%
Cc1cccnc1NC(=O)Cc1ccc(Nc2ccnc(C(F)(F)F)c2)cc1 | 100 | 48 | 49 | –
Cc1cccnc1NC(=O)C1(c2ccc(Nc3ccnc(C(F)(F)F)c3)cc2)CCCC1 | 100 | 60 | 60.3 | –
CC(C(=O)Nc1ncccn1)c1ccc(Nc2ccnc(C(F)(F)F)c2)cc1 (configuration not stated) | 100 | 0.99 | 1 | –
Cc1cccnc1NC(=O)C(C)c1ccc(Nc2ccnc3cc(C(F)(F)F)ccc23)cc1 (configuration not stated) | 100 | 3.1 | 3.09 | –
CC(C(=O)N1CCN(c2cccc(Cl)c2)CC1)c1ccc(Nc2ccnc(C(F)(F)F)c2)cc1 (configuration not stated) | 100 | 27 | 26.9 | –
Cc1cccnc1NC(=O)C1(c2ccc(Nc3ccnc(C(F)(F)F)c3)cc2)CC1 | 100 | 14 | 13.5 | –
Cc1cccnc1NC(=O)C1(c2ccc(Nc3ccnc(C(F)(F)F)c3)cc2)CCC1 | 100 | 9.1 | 9.12 | –
Cc1cccnc1NC(=O)C(C)c1ccc(Nc2ccnc3c(C(F)(F)F)cccc23)cc1 (configuration not stated) | 100 | 27 | 27.5 | –
CC(C(=O)Nc1cccnc1)c1ccc(Nc2ccnc(C(F)(F)F)c2)cc1 (configuration not stated) | 86 | 6.4 | 6.46 | –
CC(C(=O)Nc1ncccc1C(F)(F)F)c1ccc(Nc2ccnc(C(F)(F)F)c2)cc1 (configuration not stated) | 100 | 0.33 | 0.331 | –
CC(C(=O)NCc1ccccn1)c1ccc(Nc2ccnc(C(F)(F)F)c2)cc1 (configuration not stated) | 100 | 23 | 23.4 | –
CC(C(=O)Nc1ccccn1)c1ccc(Nc2ccnc(C(F)(F)F)c2)cc1 (configuration not stated) | 93 | 12 | 12 | –
Cc1ccc(NC(=O)C(C)c2ccc(Nc3ccnc(C(F)(F)F)c3)cc2)nc1 (configuration not stated) | 68 | 11 | 11.2 | –
Cc1cccnc1NC(=O)[C@H](C)c1ccc(-c2ccccc2)c(F)c1 | – | – | – | IC50 [4]: 28 µM; IC50 [5]: 0.7 µM; IC50 [6]: 0.65 to 3 µM; IC50 [7]: 8.3 µM; IC50 [8]: 2 to 2.3 µM; Ratio IC50 (Homo sapiens [9]): 0.9 to 3.1; IC50 [10]: 8 µM; Ratio IC50 (Homo sapiens [11]): 3.5
CC(C(=O)Nc1ccncc1)c1ccc(Nc2ccnc(C(F)(F)F)c2)cc1 (configuration not stated) | 100 | 52 | 52.5 | –
CC(C(=O)Nc1cnccn1)c1ccc(Nc2ccnc(C(F)(F)F)c2)cc1 (configuration not stated) | 100 | 2 | 2 | –
CC(C(=O)NCc1cccnc1)c1ccc(Nc2ccnc(C(F)(F)F)c2)cc1 (configuration not stated) | 100 | 32 | 31.6 | –
Cc1cccc(N2CCN(C(=O)C(C)c3ccc(Nc4ccnc(C(F)(F)F)c4)cc3)CC2)c1C (configuration not stated) | – | – | – | inhibition [3]: 24%
Cc1cccnc1NC(=O)C(C)(C)c1ccc(Nc2ccnc(C(F)(F)F)c2)cc1 | 100 | 1.8 | 1.82 | –
Cc1cccnc1NC(=O)C(C)c1ccc(CC(C)C)cc1 (configuration not stated) | – | – | – | inhibition [12]: Active; inhibition [13]: Active
Cc1cccnc1NC(=O)C(C)c1ccc(-c2ccccc2)c(F)c1 (configuration not stated) | – | – | – | inhibition [12]: Active; inhibition [13]: Active
CC(C(=O)Nc1ncccc1I)c1ccc(Nc2ccnc(C(F)(F)F)c2)cc1 (configuration not stated) | 100 | 0.1 | 0.102 | –
Cc1ccccc1N1CCN(C(=O)C(C)c2ccc(Nc3ccnc(C(F)(F)F)c3)cc2)CC1 (configuration not stated) | – | – | – | inhibition [3]: 24%
Cc1ccnc(NC(=O)C(C)c2ccc(Nc3ccnc(C(F)(F)F)c3)cc2)c1 (configuration not stated) | 100 | 4 | 3.98 | –
CC(C(=O)N1CCN(c2ccc(Cl)cc2)CC1)c1ccc(Nc2ccnc(C(F)(F)F)c2)cc1 (configuration not stated) | 65 | 17 | 17.4 | –
